Assays:
L5178Y = test: Compound was tested for inhibition of rhodamine 123 efflux in mdr 1 transfectant L5178Y VMDRI C.06 mouse lymphoma cells; assay type: functional, cell-based
How it was run: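 Cells at 1 × 10⁶/mL in RPMI1640 preloaded with rhodamine 123 (final 0.2 μg/mL, 0.53 μmol/L) for 15 min at 37 °C, then resuspended in 37 °C medium with modulator (eight concentrations, 1:2.5 serial dilution, 3 nM–500 μM). Aliquots taken at 0, 30, 60, 90, 120 s into ice-cold verapamil stop solution. Read by flow cytometry, 5000 events. Vmax/Km from exponential fit, parental-line diffusion subtracted. EC50 from dose–response, mean of ≥5 experiments.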

[1] = biological target: ATP-dependent translocase ABCB1 (Homo sapiens, UniProt P08183); test: Compound was tested for inhibition of daunomycin efflux in the resistant human T-lymphoblast cell line CEM vcr1000.; assay type: functional, cell-based, CCRF-CEM
Sequence of ATP-dependent translocase ABCB1 (P08183 whole entry): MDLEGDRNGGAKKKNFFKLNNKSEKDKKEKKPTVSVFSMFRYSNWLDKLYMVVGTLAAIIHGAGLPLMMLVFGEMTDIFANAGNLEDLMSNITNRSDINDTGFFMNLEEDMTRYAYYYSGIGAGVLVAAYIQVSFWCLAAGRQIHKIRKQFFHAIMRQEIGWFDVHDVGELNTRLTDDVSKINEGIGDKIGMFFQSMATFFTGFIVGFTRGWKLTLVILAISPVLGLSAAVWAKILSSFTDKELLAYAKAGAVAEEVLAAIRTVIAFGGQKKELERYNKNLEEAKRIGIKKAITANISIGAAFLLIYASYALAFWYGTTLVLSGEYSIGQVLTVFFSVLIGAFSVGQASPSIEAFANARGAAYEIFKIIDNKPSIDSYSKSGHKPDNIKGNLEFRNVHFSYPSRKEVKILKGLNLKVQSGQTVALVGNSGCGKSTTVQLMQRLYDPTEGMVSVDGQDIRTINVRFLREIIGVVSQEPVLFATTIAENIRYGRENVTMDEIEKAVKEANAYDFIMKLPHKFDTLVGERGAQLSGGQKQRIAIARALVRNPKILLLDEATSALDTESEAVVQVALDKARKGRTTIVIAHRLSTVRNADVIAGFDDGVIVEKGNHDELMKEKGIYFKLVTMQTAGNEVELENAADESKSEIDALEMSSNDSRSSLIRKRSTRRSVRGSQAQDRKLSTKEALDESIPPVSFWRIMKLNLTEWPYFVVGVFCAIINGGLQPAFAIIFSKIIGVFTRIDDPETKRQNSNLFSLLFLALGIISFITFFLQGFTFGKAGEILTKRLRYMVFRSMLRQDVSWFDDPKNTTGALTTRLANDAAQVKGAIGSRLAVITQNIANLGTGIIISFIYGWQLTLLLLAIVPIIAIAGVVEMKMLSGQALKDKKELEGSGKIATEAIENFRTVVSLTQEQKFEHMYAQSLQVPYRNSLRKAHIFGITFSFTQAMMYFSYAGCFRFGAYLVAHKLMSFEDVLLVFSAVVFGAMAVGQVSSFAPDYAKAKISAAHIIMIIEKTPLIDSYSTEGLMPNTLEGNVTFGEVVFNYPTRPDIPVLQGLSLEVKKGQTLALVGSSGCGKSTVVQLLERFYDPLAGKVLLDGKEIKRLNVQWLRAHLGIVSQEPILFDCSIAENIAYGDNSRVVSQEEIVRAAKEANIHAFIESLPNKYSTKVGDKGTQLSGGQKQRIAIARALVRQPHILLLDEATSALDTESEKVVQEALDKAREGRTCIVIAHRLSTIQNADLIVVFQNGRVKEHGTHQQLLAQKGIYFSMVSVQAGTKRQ

Structure (SMILES) | EC50 (L5178Y) | EC50 [1]
Cc1c(C(=O)c2ccccc2)c(=O)n(-c2ccccc2)n1CC(O)CN(C(C)C)C(C)C (centres undefined) | 21.9 µM | 12.6 µM
Cc1c(C(=O)c2ccccc2)c(=O)n(-c2ccccc2)n1CC(O)CNC(C)C (centres undefined) | 226 µM | 83.2 µM
Cc1c(C(=O)c2cccs2)c(=O)n(-c2ccccc2)n1CC(O)CNC(C)C (centres undefined) | 648 µM | 123 µM
CCCNCC(O)Cn1c(C)c(C(=O)c2cccs2)c(=O)n1-c1ccccc1 (centres undefined) | 174 µM | 72.4 µM
CCCNCC(O)Cn1c(C)c(C(=O)CCc2ccccc2)c(=O)n1-c1ccccc1 (centres undefined) | 15.2 µM | 6.31 µM
Cc1c(C(=O)c2ccccc2)c(=O)n(C)n1CC(O)CN(C(C)C)C(C)C (centres undefined) | – | 24.1 µM
Cc1c(C(=O)CCc2ccccc2)c(=O)n(-c2ccccc2)n1CC(O)CNC(C)C (centres undefined) | 34.2 µM | 11.8 µM
Cc1c(C(=O)c2cccs2)c(=O)n(-c2ccccc2)n1CC(O)CNC(C)(C)C (centres undefined) | 94.7 µM | 72.4 µM
CCCNc1c(C(=O)CCc2ccccc2)c(C)nn1-c1ccccc1 | – | 8.38 µM
CCCNCC(O)Cn1c(C)c(C(=O)c2ccccc2)c(=O)n1-c1ccccc1 (centres undefined) | 64.5 µM | 28.2 µM
Cc1c(C(=O)CCc2ccccc2)c(=O)n(-c2ccccc2)n1CC(O)CNC(C)(C)C (centres undefined) | 17.8 µM | 7.76 µM
Cc1c(C(=O)c2ccccc2)c(=O)n(-c2ccccc2)n1CC(O)CNC(C)(C)C (centres undefined) | 168 µM | 81.3 µM
CCC/N=C(\c1ccccc1)c1c(C)[nH]n(C)c1=O | – | 273 µM
CCCNc1c(C(=O)c2ccccc2)c(C)nn1-c1ccccc1 | – | 11 µM

These reach a lower EC50 [1]. Values come first.

EC50 (L5178Y) | EC50 [1] | Structure (SMILES)
4.02 µM | 2.69 µM | CCCCNCC(O)Cn1c(C)c(C(=O)CCc2ccccc2)c(=O)n1-c1ccccc1 (centres undefined)
– | 1.21 µM | Cc1nn(C)c(OCC(O)CN(C(C)C)C(C)C)c1C(=O)c1ccccc1 (centres undefined)
2.22 µM | 1.06 µM | Cc1nn(-c2ccccc2)c(OCC(O)CN(C(C)C)C(C)C)c1C(=O)c1ccccc1 (centres undefined)
– | 3.79 µM | CCC/N=C(\CCc1ccccc1)c1c(C)[nH]n(-c2ccccc2)c1=O
2.43 µM | 0.89 µM | Cc1ccccc1N1CCN(CC(O)Cn2c(C)c(C(=O)c3ccccc3)c(=O)n2-c2ccccc2)CC1 (centres undefined)
– | 0.21 µM | Cc1ccccc1N1CCN(CC(O)Cn2c(C)c(C(=O)CCc3ccccc3)c(=O)n2-c2ccccc2)CC1 (centres undefined)
– | 0.68 µM | CC1=NN(c2ccccc2)C(=O)/C1=C(/c1ccccc1)N1CCN(c2ccccc2C)CC1

From ChEMBL document CHEMBL1131135, “Substituted 4-acylpyrazoles and 4-acylpyrazolones: synthesis and multidrug resistance-modulating activity” (J Med Chem, 1998)
